# Laboratory results from ChEMBL document CHEMBL1629441, “Synthesis, in vitro and in vivo biological evaluation, and comprehensive understanding of structure-activity relationships of dipeptidyl boronic acid proteasome inhibitors constructed from β-amino acids” (J Med Chem, 2010).
# System: PC-3
# Assay: Cytotoxicity against human PC3 cells after 72 hrs by MTT assay
# Type: functional, cell-based
# Conditions: PC-3, 72 h; call rule not given here
# Procedure, shortened: (§1)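 MTT growth assay: 3000 cells per well seeded, after 24 h exposed to 10 drug concentrations for 72 h, then MTT (5 mg/mL stock) 4 h at 37 °C. Formazan dissolved in DMSO, absorbance at 540 nm. Points in triplicate; IC50 is mean of at least three independent determinations. Cells grown at 37 °C, 5% CO2 with FBS.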
row,SMILES,IC50 [µM]
1,CC(C)C[C@H](NC(=O)[C@H](Cc1ccccc1)NC(=O)c1cnccn1)B(O)O [BORTEZOMIB],0.0083

# System: not listed separately
# Assay: Inhibition of human 20S proteasome chymotrypsin-like activity by fluorimetric assay
# Conditions: not given
# Procedure, shortened: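 Human 20S proteasome preincubated with test compound, then Suc-Leu-Leu-Val-Tyr-AMC hydrolysis monitored 1 h at 37 °C by fluorescence (excitation 360 nm, 465 nm). Buffer pH 7.5: 20 mM Tris, 1 mM DTT, 10% glycerol, 0.02% (w/v) SDS; DMSO 3% (v/v) final. IC50 from five concentrations, each in duplicate; bortezomib standard.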
row,SMILES,IC50
1,CC(C)C[C@H](NC(=O)CC(NC(=O)C(=O)OC(C)(C)C)c1cccc(Cl)c1)B(O)O (some centres not stated),Not Active
2,CC(C)C[C@H](NC(=O)CC(NC(=O)C(=O)OC(C)(C)C)c1cccc(F)c1)B(O)O (some centres not stated),Not Active
3,COc1cccc(C(CC(=O)N[C@@H](CC(C)C)B(O)O)NC(=O)C(=O)OC(C)(C)C)c1 (some centres not stated),Not Active
4,CC(C)C[C@H](NC(=O)CC(NC(=O)c1ccccc1)c1ccccc1[N+](=O)[O-])B(O)O (some centres not stated),Not Active
5,CC(C)C[C@H](NC(=O)CC(NC(=O)c1cccnc1)c1cccc(F)c1)B(O)O (some centres not stated),Not Active
6,CC(C)C[C@H](NC(=O)CC(NC(=O)c1cccnc1)c1ccccc1Cl)B(O)O (some centres not stated),Not Active
7,O=C(CC(NC(=O)c1ccccc1)c1cccc(Cl)c1)N[C@@H](CC1CCCCC1)B(O)O (some centres not stated),Not Active
8,O=C(CC(NC(=O)c1cccnc1)c1cccc(Cl)c1)N[C@@H](CC1CCCCC1)B(O)O (some centres not stated),Not Active
9,COc1cccc(C(CC(=O)N[C@@H](Cc2ccccc2C)B(O)O)NC(=O)c2cccnc2)c1 (some centres not stated),Not Active
10,CC(=O)NC(CC(=O)N[C@@H](CC(C)C)B(O)O)c1cccc(Cl)c1 (some centres not stated),Not Active
11,COc1cccc(C(CC(=O)N[C@@H](CC(C)C)B(O)O)NC(C)=O)c1 (some centres not stated),Not Active
12,CC(=O)NC(CC(=O)N[C@@H](CC(C)C)B(O)O)c1cccc(F)c1 (some centres not stated),Not Active

# The remaining lines, values ahead:
row,IC50,SMILES
1,Not Active,CC(C)C[C@H](NC(=O)CC(NC(=O)c1cccnc1)c1ccccc1[N+](=O)[O-])B(O)O (some centres not stated)
2,Not Active,Cc1ccccc1C[C@H](NC(=O)CC(NC(=O)c1ccccc1)c1cccc(F)c1)B(O)O (some centres not stated)
3,Not Active,O=C(CC(NC(=O)c1ccccc1)c1cccc(F)c1)N[C@@H](CC1CCCCC1)B(O)O (some centres not stated)
4,Not Active,Cc1ccccc1C[C@H](NC(=O)CC(NC(=O)c1ccccc1)c1cccc(Cl)c1)B(O)O (some centres not stated)
5,Not Active,Cc1cccc(C[C@H](NC(=O)CC(NC(=O)c2ccccc2)c2cccc(Cl)c2)B(O)O)c1 (some centres not stated)
6,Not Active,O=C(CC(NC(=O)c1ccccc1)c1cccc(Cl)c1)N[C@@H](Cc1cccc(F)c1)B(O)O (some centres not stated)

# Same assay, conditions: read-out: IC50
row,SMILES,IC50 [µM]
1,CC(C)C[C@H](NC(=O)CC(NC(=O)c1cnccn1)c1cccc(F)c1)B(O)O (some centres not stated),0.269
2,CC(C)C[C@H](NC(=O)CC(NC(=O)c1ccccc1)c1ccccc1F)B(O)O (some centres not stated),0.0389
3,CC(C)C[C@H](NC(=O)CC(NC(=O)c1ccccc1)c1ccc(F)cc1)B(O)O (some centres not stated),0.0346
4,CC(C)C[C@H](NC(=O)CC(NC(=O)c1ccccc1)c1cccc(Cl)c1)B(O)O (some centres not stated),0.0165
5,COc1ccccc1C(CC(=O)N[C@@H](CC(C)C)B(O)O)NC(=O)c1ccccc1 (some centres not stated),0.224
6,COc1cccc(C(CC(=O)N[C@@H](CC(C)C)B(O)O)NC(=O)c2ccccc2)c1 (some centres not stated),0.0467
7,CC(C)C[C@H](NC(=O)CC(NC(=O)c1ccccc1)c1ccc([N+](=O)[O-])cc1)B(O)O (some centres not stated),0.0354
8,Cc1ccccc1C(CC(=O)N[C@@H](CC(C)C)B(O)O)NC(=O)c1ccccc1 (some centres not stated),1.25
9,Cc1cccc(C(CC(=O)N[C@@H](CC(C)C)B(O)O)NC(=O)c2ccccc2)c1 (some centres not stated),0.0501
10,CC(C)C[C@H](NC(=O)CC(NC(=O)c1cccnc1)c1ccccc1F)B(O)O (some centres not stated),1.1
11,CC(C)C[C@H](NC(=O)CC(NC(=O)c1cccnc1)c1ccc(F)cc1)B(O)O (some centres not stated),0.59
12,CC(C)C[C@H](NC(=O)[C@H](Cc1ccccc1)NC(=O)c1cnccn1)B(O)O [BORTEZOMIB],0.00154

# Now from value to compound:
row,IC50 [µM],SMILES
1,0.0331,CC(C)C[C@H](NC(=O)CC(NC(=O)C1CCCCC1)c1cccc(F)c1)B(O)O (some centres not stated)
2,0.019,CC(C)C[C@H](NC(=O)CC(NC(=O)c1ccccc1)c1cccc(F)c1)B(O)O (some centres not stated)
3,0.0891,CC(C)C[C@H](NC(=O)CC(NC(=O)c1ccccc1)c1ccccc1Cl)B(O)O (some centres not stated)
4,0.0426,CC(C)C[C@H](NC(=O)CC(NC(=O)c1ccccc1)c1cccc([N+](=O)[O-])c1)B(O)O (some centres not stated)
5,0.0229,CC(C)C[C@H](NC(=O)CC(NC(=O)c1cccnc1)c1cccc(Cl)c1)B(O)O (some centres not stated)

# System: HL-60
# Assay: Cytotoxicity against human HL60 cells after 72 hrs by MTT assay
# Type: functional, cell-based
# Conditions: HL-60, 72 h
# Procedure, shortened: as §1
row,SMILES,IC50 [µM]
1,CC(C)C[C@H](NC(=O)[C@H](Cc1ccccc1)NC(=O)c1cnccn1)B(O)O [BORTEZOMIB],0.0035

# System: Rattus norvegicus
# Assay: Toxicity in Sprague-Dawley rat assessed as incidence of mortality at 1 mg/kg, iv after 10 hrs
# Type: organism-based
# Design: dose 1 mg/kg, route intravenous
# Conditions: in vivo
# Procedure, shortened: (§2)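 Male SD rats dosed once at 1.0 mg/kg, iv bolus or intragastric, during the PK study. Dosing solution 0.5 mg/mL in 1% ethanol, 1% Tween80, 98% buffered saline. Animals observed for death and toxic reactions over 10 h. n = 4 per PK group.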
row,SMILES,Activity
1,CC(C)C[C@H](NC(=O)[C@H](Cc1ccccc1)NC(=O)c1cnccn1)B(O)O [BORTEZOMIB],Toxic

# System: not listed separately
# Assay: Cytotoxicity against human RPMI18226 cells after 72 hrs by MTT assay
# Type: functional, cell-based
# Conditions: RPMI18226, 72 h
# Procedure, shortened: as §1
row,SMILES,IC50 [µM]
1,CC(C)C[C@H](NC(=O)[C@H](Cc1ccccc1)NC(=O)c1cnccn1)B(O)O [BORTEZOMIB],0.0035

# System: Rattus norvegicus
# Assay: Toxicity in Sprague-Dawley rat assessed as incidence of mortality at 1 mg/kg, ig after 10 hrs
# Type: organism-based
# Design: dose 1 mg/kg, route intragastric
# Conditions: in vivo, po
# Procedure, shortened: as §2
row,SMILES,Activity
1,CC(C)C[C@H](NC(=O)[C@H](Cc1ccccc1)NC(=O)c1cnccn1)B(O)O [BORTEZOMIB],Toxic

# System: SK-OV-3
# Assay: Cytotoxicity against human SKOV3 cells after 72 hrs by MTT assay
# Type: functional, cell-based
# Conditions: SK-OV-3, 72 h
# Procedure, shortened: as §1
row,SMILES,IC50 [µM]
1,CC(C)C[C@H](NC(=O)[C@H](Cc1ccccc1)NC(=O)c1cnccn1)B(O)O [BORTEZOMIB],0.0668

# System: not listed separately
# Assay: Mean residence time (0-t) in Sprague-Dawley rat at 1 mg/kg, ig
# Type: ADME, organism-based
# Design: dose 1 mg/kg, route intragastric
# Conditions: in vivo, po
# Procedure, shortened: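 Male SD rats dosed intragastrically at 1.0 mg/kg from 0.5 mg/mL solution in 1% ethanol, 1% Tween80, 98% buffered saline. Heparinized blood (n = 4) centrifuged 4000 rpm, 5 min, 4 °C; plasma lower limit of detection 5 ng/mL.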
row,SMILES,MRT last [h]
1,CC(C)C[C@H](NC(=O)[C@H](Cc1ccccc1)NC(=O)c1cnccn1)B(O)O [BORTEZOMIB],7.69

# System: HepG2
# Assay: Cytotoxicity against human HepG2 cells after 72 hrs by MTT assay
# Type: functional, cell-based
# Conditions: HepG2, 72 h
# Procedure, shortened: as §1
row,SMILES,IC50 [µM]
1,CC(C)C[C@H](NC(=O)[C@H](Cc1ccccc1)NC(=O)c1cnccn1)B(O)O [BORTEZOMIB],0.0252

# System: not listed separately
# Assay: Mean residence time (0-t) in Sprague-Dawley rat at 1 mg/kg, iv
# Type: ADME, organism-based
# Design: dose 1 mg/kg, route intravenous
# Conditions: in vivo
# Procedure, shortened: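 Male SD rats given single 1.0 mg/kg iv bolus of solution (0.5 mg/mL) in 1% ethanol, 1% Tween80, 98% buffered saline. Heparinized blood samples (n = 4) centrifuged 4000 rpm, 5 min, 4 °C; plasma concentrations used to derive PK parameters.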
row,SMILES,MRT last [h]
1,CC(C)C[C@H](NC(=O)[C@H](Cc1ccccc1)NC(=O)c1cnccn1)B(O)O [BORTEZOMIB],1.4

# System: SW480
# Assay: Cytotoxicity against human SW480 cells after 72 hrs by MTT assay
# Type: functional, cell-based
# Conditions: SW480, 72 h
# Procedure, shortened: as §1
row,SMILES,IC50 [µM]
1,CC(C)C[C@H](NC(=O)[C@H](Cc1ccccc1)NC(=O)c1cnccn1)B(O)O [BORTEZOMIB],0.0123

# System: A549
# Assay: Cytotoxicity against human A549 cells after 72 hrs by MTT assay
# Type: functional, cell-based
# Conditions: A549, 72 h
# Procedure, shortened: as §1
row,SMILES,IC50 [µM]
1,CC(C)C[C@H](NC(=O)[C@H](Cc1ccccc1)NC(=O)c1cnccn1)B(O)O [BORTEZOMIB],0.0139

# System: BXPC-3
# Assay: Cytotoxicity against human BxPC3 cells after 72 hrs by MTT assay
# Type: functional, cell-based
# Conditions: BXPC-3, 72 h
# Procedure, shortened: as §1
row,SMILES,IC50 [µM]
1,CC(C)C[C@H](NC(=O)[C@H](Cc1ccccc1)NC(=O)c1cnccn1)B(O)O [BORTEZOMIB],0.0194
